Reference: article PMC10725268 (CPT: Pharmacometrics & Systems Pharmacology, 2023)
Where a SMILES comes first, the peptide text is derived from it. Bridges are numbered along the chain shown (N, C = ends). [ ]: non-standard residue; d: D form. The star is where a group is joined. Heptanoyl(6-Me) = CC(C)CCCCC(=O)*; X1 = CC[C@H](C)CCCCC(=O)*; Dab = NCC[C@H](N)C(=O)O

Columns and labels:
patients receiving PMB = settings: cited from earlier work
[1] = Steady-state plasma concentrations of PMB; format: in vivo; settings: human, iv
In short: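 Blood drawn after ≥48 h of dosing; peak taken immediately after infusion end. Samples centrifuged 885 g, 10 min; supernatant stored −80°C. PMB1 and PMB2 measured by UPLC-MS/MS on a C18 column (2.6 μm, 3.0 × 50 mm), 40°C, 0.3 ml/min. Gradient: 0.1% formic acid in water versus acetonitrile. Total PMB is the sum of PMB1 and PMB2.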

critically ill patients [2] = assay: Clinical outcome during intravenous PMB treatment; format: in vivo, human
In short: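 Single-centre ICU cohort, August 2020–July 2022: adults on intravenous PMB for ≥2 days with MDR Gram-negative infection. Excluded: baseline creatinine >1.5 mg/dl, prior renal replacement, or a changed maintenance dose. Prognosis and adverse events were taken from hospital records. AKI and non-AKI groups were compared by chi-square or Fisher's exact test.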

critically ill patients [3] = assay: PMB-induced acute kidney injury; format: in vivo, human
In short: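 ICU adults (>18 years) with MDR Gram-negative infection, given intravenous PMB (sulfate) for ≥2 days with plasma monitoring. Excluded: baseline serum creatinine >1.5 mg/dl or prior renal replacement. AKI (KDIGO) was a serum creatinine rise ≥0.3 mg/dl within 48 h, >1.5-fold within 7 days, or urine output <0.5 ml/kg/h for >6 h.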

critically ill patients [4] = format: in vivo, human
In short: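 Intravenous dosing: 2.5 mg/kg loading dose (not all patients), then 2.5–3 mg/kg/day in two divided doses. After ≥48 h, mid-interval plasma concentration was sampled 6 h post-dose. Variables with p < 0.05 in univariate logistic regression entered forward-stepwise multivariate regression, with fit checked by Hosmer–Lemeshow. ROC cutoff was taken at the maximum Youden index. AKI probability came from a logistic equation on C1/2t.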

[5] = Estimation of PMB AUC0-24 from timed steady-state plasma concentrations; format: in vivo, human; settings: mean ± SD; for AUC(0-t): human, iv, AUC0–24, trapezoidal area
[6] = one-compartment model, AKI (n = 30)
[7] = one-compartment model, Non-AKI (n = 25)
[8] = one-compartment model, Overall (n = 55)

## CC[C@H](C)CCCCC(=O)N[C@@H](CCN)C(=O)N[C@H](C(=O)N[C@@H](CCN)C(=O)N[C@H]1CCNC(=O)[C@H]([C@@H](C)O)NC(=O)[C@H](CCN)NC(=O)[C@H](CCN)NC(=O)[C@H](CC(C)C)NC(=O)[C@@H](Cc2ccccc2)NC(=O)[C@H](CCN)NC1=O)[C@@H](C)O [PMB1, polymyxin B1] (X1-[Dab]T[Dab][Dab][Dab][dF]L[Dab][Dab]T; lactam 4-C)
Patients receiving PMB; ref 17 (Deng et al.)
  peak concentration above which the probability of AKI would be >50%: > 5.23 µg/mL

## CC(C)CCCCC(=O)N[C@@H](CCN)C(=O)N[C@H](C(=O)N[C@@H](CCN)C(=O)N[C@H]1CCNC(=O)[C@H]([C@@H](C)O)NC(=O)[C@H](CCN)NC(=O)[C@H](CCN)NC(=O)[C@H](CC(C)C)NC(=O)[C@@H](Cc2ccccc2)NC(=O)[C@H](CCN)NC1=O)[C@@H](C)O [PMB2, polymyxin B2] ({Heptanoyl(6-Me)}-[Dab]T[Dab][Dab][Dab][dF]L[Dab][Dab]T; lactam 4-C)
[1]
  Cmax: 1000 ng/mL

## CC[C@H](C)CCCCC(=O)N[C@@H](CCN)C(=O)N[C@H](C(=O)N[C@@H](CCN)C(=O)N[C@H]1CCNC(=O)[C@H]([C@@H](C)O)NC(=O)[C@H](CCN)NC(=O)[C@H](CCN)NC(=O)[C@H](CC(C)C)NC(=O)[C@@H](Cc2ccccc2)NC(=O)[C@H](CCN)NC1=O)[C@@H](C)O [PMB, polymyxin B] (X1-[Dab]T[Dab][Dab][Dab][dF]L[Dab][Dab]T; lactam 4-C)
Patients receiving PMB; ref 16 (Han et al.)
  trough concentration limit suggested to reduce the risk of AKI: < 3.13 mg/L
Patients receiving PMB; systematic review and meta-analysis
  nephrotoxicity compared with colistin: lower nephrotoxicity than colistin
Critically ill patients [2]; AKI group
  30-day mortality rate: 46.7%
Critically ill patients [2]; non-AKI group
  30-day mortality rate: 20%
Critically ill patients [3]; 30 of 55 patients on intravenous PMB, KDIGO definition
  overall AKI incidence: 54.5%
Critically ill patients [3]; after PMB administration
  patients who developed AKI on Day 3: 13.3%
Critically ill patients [3]; share of the AKI group (n = 30)
  patients who developed AKI within 7 days: 46.7%
Critically ill patients [4]; ROC curve, Youden index, p = 0.002, 66.7% sensitivity, 72% specificity
  optimal cutoff value of C1/2t for predicting PMB-induced AKI: 3.47 µg/mL
Critically ill patients [4]; univariate logistic regression, Equation 5
  C1/2t at which the probability of AKI was >50%: ≥ 3.24 mg/L
[5]; based on Cmin(B) and Cmax(B), AKI (n = 30)
  AUC(0-t): 128 ± 36.2 µg·h/mL
[5]; based on Cmin(B) and Cmax(B), Non-AKI (n = 25)
  AUC(0-t): 102 ± 30.9 µg·h/mL
[5]; based on Cmin(B) and Cmax(B), Overall (n = 55)
  AUC(0-t): 116 ± 36 µg·h/mL
[5]; based on Cmin(B), C1/2t(B), and Cmax(B), AKI (n = 30)
  AUC(0-t): 110 ± 31.3 µg·h/mL
[5]; based on Cmin(B), C1/2t(B), and Cmax(B), Non-AKI (n = 25)
  AUC(0-t): 85.4 ± 24.4 µg·h/mL
[5]; based on Cmin(B), C1/2t(B), and Cmax(B), Overall (n = 55)
  AUC(0-t): 99.1 ± 30.8 µg·h/mL
[5]; [6]
  AUC0–24, first-order pharmacokinetic equation, based on C1/2t(B) and Cmax(B) (AUC1/2t,max): 103.7 ± 31.2 µg·h/mL
  AUC0–24, first-order pharmacokinetic equation, based on Cmin(B) and C1/2t(B): 100.7 ± 34.8 µg·h/mL
  AUC0–24, first-order pharmacokinetic equation, based on Cmin(B) and Cmax(B): 115.7 ± 35.1 µg·h/mL
[5]; [7]
  AUC0–24, first-order pharmacokinetic equation, based on Cmin(B) and C1/2t(B): 72.8 ± 21.2 µg·h/mL
  AUC0–24, first-order pharmacokinetic equation, based on Cmin(B) and Cmax(B): 90.2 ± 28.4 µg·h/mL
[5]; [8]
  AUC0–24, first-order pharmacokinetic equation, based on Cmin(B) and C1/2t(B): 88.1 ± 32.3 µg·h/mL
  AUC0–24, first-order pharmacokinetic equation, based on Cmin(B) and Cmax(B): 104.1 ± 34.4 µg·h/mL
